MC4R antag cAMP = human MC4R antagonism in cAMP assay. inhibition, % at 6.5 µM. actives 0.48% (n = 360,000). MC4R-expressing cells, MTII-stimulated cAMP, LANCE TR-FRET. P32245;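 active = inhibition above its plate's cutoff, the mean of tested wells on that plate plus 3 SD, cut at about 29% in these data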;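 note: 0% = Melanotan II alone and 100% = Melanotan II plus saturating MCL0020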
Target sequence (P32245 whole entry, looked up): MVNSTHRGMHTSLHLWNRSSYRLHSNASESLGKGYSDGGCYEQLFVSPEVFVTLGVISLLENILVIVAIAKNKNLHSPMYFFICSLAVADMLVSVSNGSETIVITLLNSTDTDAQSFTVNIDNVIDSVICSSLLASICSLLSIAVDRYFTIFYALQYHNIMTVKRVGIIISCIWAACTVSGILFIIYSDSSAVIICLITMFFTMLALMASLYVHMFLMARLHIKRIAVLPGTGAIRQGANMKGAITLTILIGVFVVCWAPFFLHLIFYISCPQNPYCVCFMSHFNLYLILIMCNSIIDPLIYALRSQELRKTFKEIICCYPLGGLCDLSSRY
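Material: U2OS-MC4R stable cell line | Reagent: Melanotan II challenge after compound preincubation | Doses: One concentration, 6.5 µM nominal | Incubation: 30-min compound preincubation, 1-h Melanotan II challenge, 1-h detection, room temperature | Signal: TR-FRET cAMP assay | Replicates: One well per compound, no replicates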
MC4R ag barr = agonists of human melanocortin 4 receptor (MC4R) beta-arrestin | U2OS MC4R beta-arrestin complementation, luminescence; percent of melanotan II response, DMSO zero | actives 0.98% (n = 360,000) | activation, % at 8.9 µM;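 active = activation above a per-plate cutoff, the mean activation of sample wells on that plate plus 3 SD, cut at about 8% in these data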
MsrA act = bovine methionine sulfoxide reductase A activation; purified bovine MsrA, absorbance read-out; activation, % at 10.6 µM; AID 602163; actives 0.3% (n = 360,000); in the data active = activation above about 7.5%;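 note: 0% = vehicle and 100% = reference activator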
MsrA inh = inhibits bovine methionine sulfoxide reductase A | purified bovine MsrA, absorbance read-out | inhibition, % at 15.5 µM | actives 0.75% (n = 360,000) | AID 651718; in the data active = inhibition above about 4.5%;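 note: 0% = vehicle wells with enzyme and 100% = reference inhibitor wells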
MC4R barr ag = human MC4R beta-arrestin agonism confirmation. shares compounds with MC4R ag barr. U2OS MC4R beta-arrestin recruitment, luminescence; scaled DMSO 0%, Melanotan II 100%. activation, % at 8.9 µM. actives 31% (n = 2,400). AID 602192;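 active = mean activation across replicates above the hit cutoff set in the earlier primary screen, cut at about 8% in these data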
MOR-DOR barr ag = activates mu-delta opioid heterodimer, MC4R agonist counter-screen; shares compounds with MC4R ag barr; actives 5.8% (n = 2,400); U2OS PathHunter beta-arrestin, beta-gal luminescence; percent of deltorphin B response, DMSO zero; activation, % at 9.2 µM;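 active = mean activation across replicates exceeds the hit threshold derived in the earlier primary screen, cut at about 18% in these data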;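 note: 100% = deltorphin B at 0.9 µM final and 0% = DMSO alone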
Starred values were filed as active, the others as inactive; · = no result given. Rows were chosen to be rich in hits. Some 2.3% of all compounds tested hit in one or more screens of this group.

SMILES	MC4R antag cAMP	MC4R ag barr	MsrA act	MsrA inh	MC4R barr ag	MOR-DOR barr ag
CCCc1c(C(=O)NNc2ccc(C)cc2)cnn1-c1ccccc1	-0.8	-2.0	-1.8	0.1	·	·
CSc1ccc(CCNC(=O)CSc2ccsc2[N+](=O)[O-])cc1	0.3	11.2*	-8.6	-0.1	3.5	12.4
C#CCN1C(=O)S/C(=C\c2ccc(N3CCOCC3)cc2C)C1=O	6.0	11.3*	-3.5	1.1	-2.7	3.1
O=C(Oc1ccc(-c2cnc3ccccc3n2)cc1)c1ccco1	-8.3	18.1*	-2.1	0.4	-2.7	3.4
CC1=CC(C)(C)n2c(O)c(N=NC(N)=S)c3cccc1c32	9.3	10.9*	-2.8	2.0	0.7	2.7
CC(C)c1ccc(NC(=O)C2CCN(c3ncnc4c3nc3n4CCCCC3)CC2)cc1	24.9	27.1*	-0.5	-0.3	0.8	15.3
O=C(c1ccccc1)N(Cc1ccccc1)c1ccccn1	21.4	0.7	-2.9	-1.8	·	·
O=C(OCC(=O)N(Cc1ccccc1)Cc1ccccc1)c1cccc(O)c1	2.6	9.7*	-2.1	-0.3	0.5	6.6
O=c1[nH]c(-[n+]2ccc3ccccc3c2)c(/C=N/N=C(\[O-])c2ccccc2)s1	-19.8	-4.2	-3.2	2.6	·	·
CN1C(=O)/C(=C/c2cc3c(cc2Br)OCO3)NC1=S	-13.4	10.9*	-1.4	0.5	0.1	3.2
O=c1cc(-c2ccccc2)oc2ccc3ccccc3c12	3.4	10.0*	-3.9	0.2	9.5*	3.8
CC(=O)c1nn(-c2ccccc2)cc1C(=O)c1ccc(Br)cc1	0.0	7.0	-2.9	2.0	·	·
CN(C)C(/C=C/Nc1ccccc1F)=C(C#N)C#N	7.1	-1.8	-2.2	1.1	·	·
O=C(COc1ccc2c(c1)CCC2)NCc1ccc(Cl)cc1	8.4	11.5*	-1.8	-0.1	3.7	6.9
Cc1cc(C)nc(Nc2nc(C(N)Cc3ccc(Cl)cc3)cs2)n1 (stereo unspecified)	-7.7	9.8*	0.2	-1.0	27.8*	13.4
c1ccc(CSc2ccc(-c3ccc4c(c3)OCO4)nn2)cc1	-3.2	28.6*	-9.1	0.1	3.4	3.6
COc1ccc(CN(Cc2ccc(OC)cc2)S(=O)(=O)c2ccc(-n3cnnn3)c(C)c2)cc1	2.4	-0.3	0.8	0.1	·	·
CCCCNS(=O)(=O)c1ccc(NS(=O)(=O)c2c(C)cc(C)cc2C)cc1	1.2	11.6*	-6.5	1.0	6.8	3.6
Cc1cccc(NC(=O)c2nc[nH]c2C(=O)NCCCCCNC(=O)OC(C)(C)C)c1	6.1	9.7*	0.1	-1.3	-3.3	9.5
Cc1ccc(NC(=O)c2cc(-c3cccc(O)c3)on2)cc1C	4.8	9.6*	1.5	0.1	-0.7	7.7
O=C(O)CC(c1ccc(Br)cc1)N1Cc2ccccc2C1=O (stereo unspecified)	8.9	-1.0	-3.8	-0.8	·	·
CCC(C)(C)c1ccc(OCCCC[n+]2cccc(C)c2C)c(C(C)(C)CC)c1	3.0	22.8*	-5.8	-2.9	21.6*	15.4
Cc1ccc(O)c(-c2cc3ccccc3[nH]2)c1	-4.2	2.8	-4.2	0.4	·	·
CCOP(=O)(NC12CC3CC(CC(C3)C1)C2)NC12CC3CC(CC(C3)C1)C2	11.6	-1.1	-0.8	-0.5	·	·
O=c1oc2ccccc2c(NCc2ccc(Cl)cc2)c1[N+](=O)[O-]	26.2	0.7	-1.2	0.9	·	·
Cc1ccc(C)c(OCCCCCn2ccnc2)c1	6.2	-0.7	-4.7	0.5	·	·
COc1ccc(N2CCN(C(=O)c3cc(-c4ccc(F)cc4)[nH]c3C)CC2)cc1	9.4	-2.2	-2.0	-0.8	·	·
CCSc1ccc(C(=O)Nc2ccc(Br)cn2)cc1[N+](=O)[O-]	0.2	6.0	-1.5	0.4	·	·
Cc1cc(C)cc(NC(=O)COC(=O)CNC(=O)C2CCCCC2)c1	5.0	-2.7	-2.4	0.9	·	·
C/C(=N\NC(N)=O)c1ccc(-n2ccnc2)cc1	12.3	-2.4	-2.7	1.8	·	·
